Where a name gives a salt, the structure may show the parent alone. Read-outs that look alike come from different tables or passages of the source.
Assays:
[1] = system: lung HOP-62; conditions: read-out: cytotoxicity (GI50 in μM) lung HOP-62; cited from earlier work
[2] = system: renal SN12C; conditions: read-out: cytotoxicity (GI50 in μM) renal SN12C; cited from earlier work
[3] = system: 60 common human cancer cell lines (NCI-60); conditions: read-out: MGM values; range over the named compounds; cited from earlier work
[4] = system: CNS SF-539; conditions: read-out: cytotoxicity (GI50 in μM) CNS SF-539; cited from earlier work
[5] = system: breast MCF7; conditions: read-out: cytotoxicity (GI50 in μM) breast MCF7; cited from earlier work
[6] = system: melanoma UACC-62; conditions: read-out: cytotoxicity (GI50 in μM) melanoma UACC-62; cited from earlier work
[7] = system: colon HCT-116; conditions: read-out: cytotoxicity (GI50 in μM) colon HCT-116; cited from earlier work
[8] = system: prostate DU-145; conditions: read-out: cytotoxicity (GI50 in μM) prostate DU-145; cited from earlier work
[9] = system: ovarian OVACAR-3; conditions: read-out: cytotoxicity (GI50 in μM) ovarian OVACAR-3; cited from earlier work
[10] = system: 60 common human cancer cell lines (NCI-60); assay: NCI-60 five-dose screen, mean-graph midpoint; type: cell-based
Outline: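 NCI-DTP screen across 60 human cancer cell lines. One-dose prescreen at 10 μM; compounds passing the cutoff went to five concentrations, 100 μM to 10 nM. GI50 per cell line interpolated from five-dose data.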

[11] = target: T1, Human recombinant Top1 (Homo sapiens, UniProt P11387); assay: Top1-mediated DNA cleavage assay; type: biochemical; conditions: graded relative to 1 μM camptothecin
T1 sequence (P11387 1-765): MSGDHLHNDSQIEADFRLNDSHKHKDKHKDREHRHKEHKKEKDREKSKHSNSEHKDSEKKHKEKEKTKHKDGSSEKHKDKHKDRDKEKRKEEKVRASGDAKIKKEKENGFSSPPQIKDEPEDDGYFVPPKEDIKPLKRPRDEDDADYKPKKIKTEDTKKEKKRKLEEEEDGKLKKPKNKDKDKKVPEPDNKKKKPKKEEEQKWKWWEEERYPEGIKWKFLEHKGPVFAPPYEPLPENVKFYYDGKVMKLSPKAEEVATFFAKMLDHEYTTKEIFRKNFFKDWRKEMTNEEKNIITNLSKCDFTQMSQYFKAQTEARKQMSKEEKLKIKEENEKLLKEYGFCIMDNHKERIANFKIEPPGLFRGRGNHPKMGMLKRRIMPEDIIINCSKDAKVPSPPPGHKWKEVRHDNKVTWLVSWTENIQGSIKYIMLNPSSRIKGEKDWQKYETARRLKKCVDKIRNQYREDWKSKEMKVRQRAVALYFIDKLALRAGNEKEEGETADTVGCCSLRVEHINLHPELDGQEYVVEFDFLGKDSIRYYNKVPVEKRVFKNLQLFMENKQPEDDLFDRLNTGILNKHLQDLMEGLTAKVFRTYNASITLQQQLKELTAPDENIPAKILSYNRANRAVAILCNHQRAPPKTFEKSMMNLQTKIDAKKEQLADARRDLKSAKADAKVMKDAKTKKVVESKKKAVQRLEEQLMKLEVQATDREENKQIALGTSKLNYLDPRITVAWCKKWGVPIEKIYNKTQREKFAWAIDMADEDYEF

[12] = target: recombinant TDP1 (Homo sapiens, UniProt Q9NUW8); assay: Gel-based assay measuring the inhibition of recombinant TDP1; type: biochemical; conditions: for IC50: read-out: TDP1 inhibition, semiquantitative IC50 scale
[13] = target: T1, Human recombinant Top1; conditions: graded relative to 1 μM camptothecin; cited from earlier work
[14] = read-out: MGM values, range over the named series
[15] = Homo sapiens, 60 cell, read-out: MGM

recombinant TDP1, sequence (Q9NUW8 whole entry): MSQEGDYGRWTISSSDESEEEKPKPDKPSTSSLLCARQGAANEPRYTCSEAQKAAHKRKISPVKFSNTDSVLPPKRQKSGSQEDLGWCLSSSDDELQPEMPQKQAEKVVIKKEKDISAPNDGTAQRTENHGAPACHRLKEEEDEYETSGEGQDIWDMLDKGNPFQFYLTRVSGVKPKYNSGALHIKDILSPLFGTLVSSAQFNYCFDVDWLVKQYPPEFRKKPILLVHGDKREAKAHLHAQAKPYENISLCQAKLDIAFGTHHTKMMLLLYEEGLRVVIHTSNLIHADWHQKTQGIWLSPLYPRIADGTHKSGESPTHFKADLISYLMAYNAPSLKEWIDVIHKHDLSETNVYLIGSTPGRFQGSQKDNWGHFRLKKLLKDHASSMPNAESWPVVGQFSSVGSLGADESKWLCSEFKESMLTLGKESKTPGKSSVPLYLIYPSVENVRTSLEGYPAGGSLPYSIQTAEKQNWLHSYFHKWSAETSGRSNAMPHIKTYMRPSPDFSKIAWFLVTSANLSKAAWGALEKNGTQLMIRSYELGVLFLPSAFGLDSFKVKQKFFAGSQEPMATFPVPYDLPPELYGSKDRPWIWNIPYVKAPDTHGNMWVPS

**Q.** For `COc1cc2c(cc1O)C(=O)c1c-2n(CCCn2ccnc2)c(=O)c2cc(OC)c(OC)cc12` [Compound 11], which GI50 [1] is on record?
**A.** < 0.01 µM

**Q.** And the GI50 [2]?
**A.** < 0.01 µM

**Q.** What about the GI50 [3] of the same compound?
**A.** 55 to 87 nM

**Q.** What about the GI50 [4] of the same compound?
**A.** < 0.01 µM

**Q.** What about the GI50 [5] of the same compound?
**A.** < 0.01 µM

**Q.** And the GI50 [6]?
**A.** < 0.01 µM

**Q.** And the GI50 [7]?
**A.** < 0.01 µM

**Q.** What about the GI50 [8] of the same compound?
**A.** < 0.01 µM

**Q.** And the GI50 [9]?
**A.** 0.02 µM

**Q.** With `O=C1c2c(O)cccc2-c2c1c1ccc([N+](=O)[O-])cc1c(=O)n2CCCn1ccnc1` [Compound 60, 6-(3-(1H-Imidazol-1-yl)propyl)-10-hydroxy-3-nitro-5H-indeno-[1,2-c]isoquinoline-5,11(6H)-dione Hydrobromide] as the compound, how does the GI50 [10, 14] read?
**A.** 234 to 3550 nM

**Q.** With `Br.NCCCn1c2c(c3ccc([N+](=O)[O-])cc3c1=O)C(=O)c1cc(O)ccc1-2` [Compound 71, 6-(3-Aminopropyl)-9-hydroxy-3-nitro-5H-indeno[1,2-c]-isoquinoline-5,11(6H)-dione Hydrobromide] as the compound, how does the Top1 cleavage [11] read?
**A.** ++++

**Q.** And the GI50 [10, 15]?
**A.** 120 nM

**Q.** What about the “TDP1 inhibitory activity (in words)” value [12] of the same compound?
**A.** TDP1 inhibitors

**Q.** What about the IC50 [12] of the same compound?
**A.** 37 to 111 µM

**Q.** With `Br.NCCCn1c2c(c3ccc([N+](=O)[O-])cc3c1=O)C(=O)c1c(O)cccc1-2` [Compound 64, 6-(3-Amino-propyl)-10-hydroxy-3-nitro-5H-indeno[1,2-c]isoquinoline-5,11(6H)-dione Hydrobromide] as the compound, how does the GI50 [10, 15] read?
**A.** 2000 nM

**Q.** What about the GI50 [10, 14] of the same compound?
**A.** 234 to 3550 nM

**Q.** And the “TDP1 inhibitory activity (in words)” value [12]?
**A.** TDP1 inhibitors

**Q.** What about the IC50 [12] of the same compound?
**A.** 12 to 37 µM

**Q.** For `COc1cccc2c1-c1c(c3ccc([N+](=O)[O-])cc3c(=O)n1CCCN)C2=O` [Compound 4], which GI50 [1] is on record?
**A.** 1.1 µM

**Q.** And the Top1 cleavage [13]?
**A.** ++++

**Q.** And the GI50 [6]?
**A.** 2.3 µM

**Q.** And the GI50 [8]?
**A.** 1.1 µM

**Q.** What about the GI50 [9] of the same compound?
**A.** 2.3 µM

**Q.** Which GI50 [10, 15] does the source give for `O=C1c2c(O)cccc2-c2c1c1ccc([N+](=O)[O-])cc1c(=O)n2CCCN1CCOCC1` [Compound 56, 10-(Hydroxy)-6-(3-morpholinopropyl)-3-nitro-5H-indeno[1,2-c]-isoquinoline-5,11(6H)-dione] here?
**A.** 3500 nM

**Q.** And the GI50 [10, 14]?
**A.** 234 to 3550 nM

**Q.** For `COc1ccc2c(c1)C(=O)c1c-2n(CCCN)c(=O)c2cc([N+](=O)[O-])ccc12` [Compound 5], which GI50 [1] is on record?
**A.** < 0.01 µM

**Q.** And the Top1 cleavage [13]?
**A.** +++++

**Q.** What about the GI50 [2] of the same compound?
**A.** < 0.01 µM

**Q.** And the GI50 [4]?
**A.** < 0.01 µM

**Q.** And the GI50 [6]?
**A.** < 0.01 µM

**Q.** And the GI50 [7]?
**A.** < 0.01 µM

**Q.** What does the source list for `Cl.NCCCn1c2c(c3ccc([N+](=O)[O-])cc3c1=O)C(=O)c1cccc(O)c1-2` [Compound 45, 6-(3-Aminopropyl)-7-hydroxy-3-nitro-5H-indeno[1,2-c]-isoquinoline-5,11(6H)-dione Hydrochloride]?
**A.** Top1 cleavage [11]: ++ (50–75% activity); TDP1 inhibitory activity (in words) [12]: TDP1 inhibitors; IC50 [12]: 12 to 37 µM

**Q.** Which results are given for `COc1cc2c(cc1O)C(=O)c1c-2n(CCCN2CCOCC2)c(=O)c2cc(OC)c(OC)cc12` [Compound 10]?
**A.** GI50 [1]: 0.02 µM; Top1 cleavage [13]: +++++; GI50 [2]: 0.02 µM; GI50 [3]: 55 to 87 nM; GI50 [4]: 0.02 µM; GI50 [5]: 0.02 µM; GI50 [6]: 0.02 µM; GI50 [7]: 0.03 µM; GI50 [8]: 0.02 µM; GI50 [9]: 0.03 µM

**Q.** Which results are given for `Br.COc1cc2c(cc1O)-c1c(c3ccc([N+](=O)[O-])cc3c(=O)n1CCCn1ccnc1)C2=O` [Compound 34, 6-(3-(1H-Imidazol-1-yl)propyl)-8-hydroxy-9-methoxy-3-nitro-5H-indeno[1,2-c]isoquinoline-5,11(6H)-dione Hydrobromide]?
**A.** Top1 cleavage [11]: ++(+); GI50 [10, 15]: 740 nM; IC50 [12]: 12 to 37 µM

**Q.** For `O=C1c2ccccc2-c2c1c1ccccc1c(=O)n2CCCNCCCNCCCn1c2c(c3ccccc3c1=O)C(=O)c1ccccc1-2` [Compound 72], which IC50 [12] is on record?
**A.** 1 to 12 µM

Source: paper PMC7747014 (Journal of medicinal chemistry, 2015)
